# Assay outcomes: PubChem, several laboratories
# Shown are actives, neighbours in structure and some others; about 1.6% of the full set was active somewhere.
# FLuc inh counter – counter-screen for luciferase assay inhibitors: firefly luciferase inhibition; inhibition, % at 10 µM; P08659; AID 1006; 200,000 compounds, 1.5% hits; ATPLite firefly luciferase biochemical luminescence, 10 min;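 active = inhibition above about 50% when tested at 10 µM, limit read from the data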
# Target sequence (P08659 whole entry, looked up): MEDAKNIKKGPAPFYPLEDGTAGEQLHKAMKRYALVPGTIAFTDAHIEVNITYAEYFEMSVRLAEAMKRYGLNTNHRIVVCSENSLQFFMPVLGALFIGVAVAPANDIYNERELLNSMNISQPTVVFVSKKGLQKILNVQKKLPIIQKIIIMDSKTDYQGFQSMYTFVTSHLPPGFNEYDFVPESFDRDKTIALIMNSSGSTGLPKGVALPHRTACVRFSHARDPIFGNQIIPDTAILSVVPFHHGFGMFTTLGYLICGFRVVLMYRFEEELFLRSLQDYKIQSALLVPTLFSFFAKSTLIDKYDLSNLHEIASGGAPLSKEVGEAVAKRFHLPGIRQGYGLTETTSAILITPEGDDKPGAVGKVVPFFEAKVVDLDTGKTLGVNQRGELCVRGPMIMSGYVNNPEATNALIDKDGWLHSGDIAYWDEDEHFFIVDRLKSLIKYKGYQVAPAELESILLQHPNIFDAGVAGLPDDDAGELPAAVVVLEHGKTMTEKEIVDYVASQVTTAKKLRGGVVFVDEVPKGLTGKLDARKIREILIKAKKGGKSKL
# TRAIL sens C8 – caspase-8 TRAIL sensitization. 360,000 compounds, 1% hits. inhibition (viability loss, TRAIL sensitization), % at 10 µM. NB7+C8 cells + TRAIL, ATPlite viability luminescence;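 active = compounds causing at least 50% loss of cell viability in the single-dose screen, relative to plate controls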
# PPC-1+TRAIL kill – compounds killing PPC-1 cancer cells with TRAIL present (potentiator screen, no TRAIL-free arm); PPC-1 cells + TRAIL, ATPLite viability luminescence; cell killing (% activity), % at 4 µM or 5 µM; 220,000 compounds, 0.41% hits; AID 1443;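 active = cell killing above 50% in the first pass at 4 µM, then a duplicate retest at 5 µM averaging 50% or more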;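 also: plate controls were cells with TRAIL plus DMSO for no effect and medium-only wells lacking cells for full effect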
# FLuc act counter – affects firefly luciferase, flagging false hits in luciferase stimulation screens. P08659. ATPlite luciferase biochemical, luminescence, 10 min; 0 = ATP-free wells, 1 = DMSO control. activation factor at 10 µM. 200,000 tested, under 10 active. AID 1027;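 active = luciferase activation factor, scaled between plate controls, of at least 2 with compound at 10 µM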
#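 Material: Luciferase/luciferin reagent mix; Doses: test compounds dosed from 2 mM stocks in 100% DMSO; Schedule: 10 min incubation after luciferase reagent addition, room temperature; Measured by: luminescence from luciferase reaction; Read-out: luminescence gain marking luciferase activators.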
# Platelet DG rel – modulates dense granule release in human platelets; 300,000 compounds, 0.22% hits; human platelet-rich plasma, SFLLRN dense granule ATP release, luminescence; inhibition, %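 (compounds screened at 7.5 µM in platelet-rich plasma)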; AID 1663;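 active = mean replicate score, as percent of positive control, at or above 50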
# PPC1 cytotox – kills PPC-1 cells | shares compounds with PPC-1+TRAIL kill | PPC-1 viability, ATPlite luminescence, overnight | cytotoxicity, % at 5 µM | 1,200 compounds, 50% hits;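 active = reconfirmed compounds whose average cytotoxicity reaches 50% or more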;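 also: 0% = DMSO-treated cells and 100% = wells holding medium but no cells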
# * hit, by the source's call; . = no result given.
SMILES,FLuc inh counter,TRAIL sens C8,PPC-1+TRAIL kill,FLuc act counter,Platelet DG rel,PPC1 cytotox
COc1ccc(-c2nc3c(C)cc(Br)cn3c2Cc2cccc(F)c2)cc1OC,.,-16,.,.,.,.
COc1cc(/C=N/N2C(=O)C3C4C=CC(CC4)C3C2=O)ccc1O (stereo not drawn),14,14,-22,0.9,-3,.
O=C(COC(=O)CN1C(=O)c2ccccc2C1=O)Nc1ccc(S(=O)(=O)N2CCCC2)cc1,-11,38,13,1.1,7,16
Cc1ccc(C(=O)NCC(=O)Nc2ccc3c(c2)CCC3)cc1,.,-8,.,.,.,.
Cc1cc(=O)[nH]c(SCC(=O)N2CCCCCC2)n1,-5,4,14,1,8,13
Brc1ccc(-c2nc(N/N=C/c3cccnc3)c3ccccc3n2)cc1,96*,91*,88*,0,72*,87*
COCCNC(=O)C1(C)CCCN(C(=O)c2ccco2)C1 (stereo not drawn),.,-2,.,.,.,.
CCN1/C(=C/C=C/c2oc3ccc4ccccc4c3[n+]2CC)Oc2ccc3ccccc3c21,15,.,23,0.9,9,18
CCN(CC)CCNC(=O)c1ccc2c(c1NCCO)C(=O)c1ccccc1C2=O,.,95*,33,.,4,27
CC(=NOC(=O)c1ccc(F)cc1)c1nccs1,.,-24,.,.,.,.
O=C(NCc1ccco1)C1C(=O)Nc2ccccc2C(=O)N1C1CCCCC1 (stereo not drawn),.,5,.,.,.,.
Brc1ccc2nc(C3CCCCC3)c(Cc3ccsc3)n2c1,.,3,.,.,.,.
COc1ccc(C)cc1NC(=O)COC(=O)c1ccc2c(c1)OCO2,.,7,.,.,.,.
O=C(c1ccc(CSc2nc3ccncc3[nH]2)cc1)N1CCCCCC1,.,81*,81*,.,0,83*
O=C(Nc1ccc2[nH]ccc2c1)c1ccc(F)cc1,.,88*,84*,.,28,84*
C/C=C/c1cccc(-c2nc(C(=O)NC3CCCC3)cc3c2[C@@H](CCO)N(S(=O)C(C)(C)C)C3)c1 (stereo partly drawn),.,-7,.,.,.,.
CCc1ccc(C(=O)COC(=O)c2cccc(N3C(=O)c4c(C)nc5ccccc5c4C3=O)c2)cc1,51*,73*,72*,0.5,4,72*
Cc1ccc(-n2[nH]c(C)c(C=Nc3ccc(S(=O)(=O)Nc4nccs4)cc3)c2=O)cc1,21,.,33,0.8,-10,.
CCCCC[C@@H](C)N1C[C@@H](COCc2ccccc2)Oc2cc(N3CCC[C@@H]3COC)ccc2S1(=O)=O,.,3,.,.,.,.
CSc1ccc(S(=O)(=O)NC2CCCCCC2)cc1,-4,-9,0,1,0,1
O=C(Nc1ccc2c(c1)OCO2)c1cc(C2CCCCN2C(=O)c2ccc3c(c2)CCO3)on1 (stereo not drawn),.,-6,.,.,.,.
CC(C)N1CCC(C)(C(=O)Nc2ccccc2Oc2ccccc2)C1 (stereo not drawn),.,-7,.,.,.,.
Cc1ccc(/C=C/c2nc3ccccc3c(=O)[nH]2)cc1,.,93*,93*,.,45,92*
Cc1ccc(S(=O)(=O)N2[C@@H](CO)CO[C@H]2CC(=O)OCc2ccccc2)cc1,.,-10,.,.,.,.
Cc1cc(NC(=O)c2ccc3c(c2)OCCO3)ccc1NC(=O)c1ccco1,82*,63*,51*,0.2,6,50
SMILES,FLuc inh counter,TRAIL sens C8,PPC-1+TRAIL kill,FLuc act counter,Platelet DG rel,PPC1 cytotox
CCOC1=C2CN(S(=O)(=O)c3ccccc3)[C@H](c3ccccc3)C[C@H]2n2c(=O)n(-c3ccccc3)c(=O)n2C1,.,8,.,.,.,.
O=C1C(Cl)=C(Nc2ccc(O)cc2)C(=O)c2ccccc21,.,89*,29,.,1,30
O=C(OCn1ncc(Cl)c(Cl)c1=O)c1ccc(F)cc1,-4,.,27,1,4,.
O=C(c1ccccc1F)N1CCC2CC1c1cc(N3CCCCC3)ccc12 (stereo not drawn),.,7,.,.,.,.
O=C(CN1CCN(S(=O)(=O)c2ccc(F)cc2)CC1)Nc1ccc2c(c1)OCCO2,-4,2,16,1,29,.
C[C@@H]1CN([C@H](C)CO)C(=O)c2cc(Br)cnc2O[C@@H]1CN(C)Cc1ccc(F)cc1,.,-4,.,.,.,.
O=C(NCc1cccnc1)c1cc(C2CCCN(C(=O)c3cccc(O)c3)C2)on1 (stereo not drawn),.,-5,.,.,.,.
CC1=C(C(=O)N(C)C)CC(CC(=O)NC2CCCCC2)C(=O)N1CCCN1CCCC1=O (stereo not drawn),.,3,.,.,.,.
C(=N\Nc1nc(-c2ccccn2)nc2ccccc12)/c1ccccc1,.,.,69*,.,0,73*
CCCc1cc(C(=O)NC2CCCCC2)no1,7,9,10,0.9,0,.
C#Cc1ccc(NC(=O)C2(C)CCN2C(=O)C2(c3ccccc3)CC2)cc1 (stereo not drawn),.,45,.,.,.,.
CCCCC(=O)Nc1ccccc1Oc1ccccc1,-1,-3,-6,1,22,-14
Cc1ccc(/C=C/c2nc3ccccc3s2)s1,91*,67*,85*,0.1,15,83*
CS(=O)c1nc(-c2ccc(Br)cc2)cc(-c2ccccc2)c1C#N (stereo not drawn),-5,81*,71*,1,3,73*
O=C(Nc1ccccc1)Nc1nnc(-c2ccccc2)o1,1,7,20,1,-3,.
COc1ccc2c(c1)sc1nc(-c3ccccc3)cn12,97*,96*,93*,0,54*,92*
CC(C)c1cccc(-c2csc(C(C)(O)c3ccncc3)n2)c1 (stereo not drawn),.,0,.,.,.,.
O=C(N[C@H]1CC[C@H](CCNS(=O)(=O)c2ccc(Cl)cc2)O[C@@H]1CO)c1cccc(F)c1,.,4,.,.,.,.
Nc1nn2cc(-c3ccccc3)nc2c2ccccc12,85*,56*,47,0.2,18,51*
Cc1ccc(C(=O)C2C(=O)C3CCC2C3)cc1 (stereo not drawn),.,0,.,.,.,.
COc1ccc(NC(=O)/C(C#N)=C\c2ccc(N3CCOCC3)o2)cc1,84*,65*,55*,0.2,4,58*
Cc1cccc(C)c1NC(=O)C(c1ccccc1OC(F)(F)F)N1CCC(c2ccccc2)CC1 (stereo not drawn),.,12,.,.,.,.
O=C1C(Nc2ccc(O)cc2)=C/C(=N/S(=O)(=O)c2cccs2)c2ccccc21,14,96*,73*,0.9,-1,74*
CC(=O)Oc1ccc(-c2cc3ccccc3oc2=O)cc1,.,8,.,.,24,.
COc1cc(CNc2ncnc3c2ncn3[C@H]2CN(Cc3cccc(C(F)(F)F)c3)C[C@@H](CO)O2)cc(OC)c1OC,.,0,.,.,.,.
CC(C)N1C(=O)C(=O)N(CC(=O)N2c3ccccc3CC2C)C1=O (stereo not drawn),.,-12,.,.,.,.
NS(=O)(=O)c1ccc(N/C=C\C(=O)c2ccc(F)cc2)cc1,12,-2,23,0.9,26,.
O=C1C(c2ccnc3ccccc23)=C(O)c2ccccc21,90*,89*,84*,0.1,20,86*
